For data set [1] the following is noted: phosphate buffer pH 7.4; previously reported compound; cited from earlier work.
Data set [2] can be described thus: Pooled human liver microsomal assay. The class given is in vitro ADME. Conditions: pooled human liver microsomes, 0.5 μM compound, NADPH. Put shortly:
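Microsomes at 0.5 mg/mL in 50 mM potassium phosphate, pH 7.4, reaction started with excess NADPH. Aliquots at 0, 3, 6, 9, 15 and 30 min quenched in acetonitrile, internal standard added, protein spun down, UPLC-MS/MS. Rate constant from exponential decay of compound/internal standard peak-area ratio. CLi scaled by incubation volume/mg protein and 52.5 mg protein/g liver. Verapamil positive control.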

Data set [3] has as its system bloodstream form T. b. brucei BS427. The data set can be described thus: Trypanocidal activity, Alamar Blue assay. In kind it is cell-based.
Data set [4] is described as follows: Chemical stability in phosphate buffer at pH 7.4. In kind it is physicochemical. Conditions: pH 7.4, t1/2 pH 7.4, phosphate buffer pH 7.4.
Another data set relates to T. brucei. To be noted: cited from earlier work.

Structures are written as SMILES. Read-outs that look alike come from different tables or passages of the source.

For the compound `COC(=O)[C@@H](C)NP(=O)(OC[C@H]1OC(C)(C)O[C@H]1C(=O)NO)Oc1ccc([N+](=O)[O-])cc1` (stereo partly drawn) [15a], the half-life entry in data set [1] was “about 50 min”.
With `CCOC(=O)[C@H](NP(=O)(OC[C@H]1OC(C)(C)O[C@H]1C(=O)NO)Oc1ccccc1)C(C)C` (stereo partly drawn) [15f], the “PHLM Cli” value in data set [2] was less than 0.5 mL/min/g.
Still for that read-out and setting: as for `CCOC(=O)[C@H](NP(=O)(OC[C@H]1OC(C)(C)O[C@H]1C(=O)NO)Oc1ccc(C)cc1)C(C)C` (stereo partly drawn) [15l], the figure is less than 0.5 mL/min/g.
Compound `COC(=O)[C@@H](C)NP(=O)(OC[C@H]1OC(C)(C)O[C@H]1C(=O)NO)Oc1cccc(C)c1C` (stereo partly drawn) [15o] returned an IC50 in data set [3] (Trypanosoma brucei) of 270 nM. For the same compound, the half-life in data set [4] is 30 h.
As for `CCOC(=O)[C@H](NP(=O)(OC[C@H]1OC(C)(C)O[C@H]1C(=O)NO)Oc1cccc(C)c1C)C(C)C` (stereo partly drawn) [15p], the “PHLM Cli” value in data set [2] is reported as less than 0.5 mL/min/g.
Take `Cc1cccc(OP(=O)(N[C@@H](C(=O)OC(C)(C)C)C(C)C)OC[C@H]2OC(C)(C)O[C@H]2C(=O)NO)c1C` (stereo partly drawn) [15q]: in data set [3] (15q relative to 15a), the increase in activity result was “more than 5000 times”.
On to `CC1(C)O[C@H](COP(=O)(O)O)[C@H](C(=O)NO)O1` [compound 1, 2,3-O-Isopropylidene-4-erythrono hydroxamate], for which the EC50 with T. brucei (T. brucei cell culture, previously reported compounds) was more than 330000 nM. Moreover, in the data set on T. brucei (result in words), the “activity against the parasite” value is “inactive”.

Source of the values: article PMC2923871 (Journal of Medicinal Chemistry, 2010).
